Each block holds one molecule with its values, some of them ahead of it.
Tests used:
Cricetinae gen. sp. [1] = test: Reversal of keratinization in vitamin A deficient hamster trachea culture; format: functional, Cricetulus griseus; conditions: read-out: ED50 (the source's name)
Outline: (§1)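 Tracheas from 29-31-day-old hamsters kept on a vitamin A free diet, cultured in serum-free CMRL 1066 (insulin 1.0 μg/mL, hydrocortisone hemisuccinate 0.1 μg/mL, glutamine 2 mM, Garamycin 50 μg/mL), 50% O2/45% N2/5% CO2, rocked at 36 °C. Retinoid-free for 3 days, then retinoid in DMSO (0.1% final) for 7 days. Fixed in formalin; squamous metaplasia graded mild 2-10%, marked 10-40%, severe >40%.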

Cricetinae gen. sp. [2] = test: Cultures with mild degree of squamous metaplasia at a conc of 10e-11 M; format: functional, Cricetulus griseus
Outline: (§2)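 Tracheas from 29-31-day-old hamsters fed a vitamin A free diet; cultured in serum-free CMRL 1066 (insulin 1.0 μg/mL, hydrocortisone hemisuccinate 0.1 μg/mL, glutamine 2 mM, Garamycin 50 μg/mL), 50% O2/45% N2/5% CO2, rocked, 36 °C. Retinoid-free 3 days, then retinoid in DMSO (final 0.1%) for 7 days; medium and gas changed three times. Formalin-fixed day 10; squamous metaplasia graded: mild 2-10%, marked 10-40%, severe >40%.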

Cricetinae gen. sp. [3] = test: Cultures with mild degree of squamous metaplasia at a conc of 10e-9 M; format: functional, Cricetulus griseus; outline: as §2
Cricetinae gen. sp. [4] = test: Cultures with severe degree of squamous metaplasia at a conc of 10e-10 M; format: functional, Cricetulus griseus; outline: as §2
Cricetinae gen. sp. [5] = test: Cultures with severe degree of squamous metaplasia at a conc of 10e-8 M; format: functional, Cricetulus griseus; outline: as §2
Cricetinae gen. sp. [6] = test: Reversal of keratinization in vitamin A deficient hamster trachea culture at a conc of 10e-8 M; format: functional, Cricetulus griseus; conditions: read-out: ED50 (the source's name); outline: as §1
Cricetinae gen. sp. [7] = test: Cultures with marked degree of squamous metaplasia at a conc of 10e-11 M; format: functional; outline: as §2
Cricetinae gen. sp. [8] = test: Cultures with no evidence of squamous metaplasia at a conc of 10e-8 M; format: functional, Cricetulus griseus; outline: as §2
Cricetinae gen. sp. [9] = test: Cultures with no evidence of squamous metaplasia at a conc of 10e-11 M; format: functional, Cricetulus griseus; outline: as §2
Cricetinae gen. sp. [10] = test: Cultures with mild degree of squamous metaplasia at a conc of 10e-8 M; format: functional, Cricetulus griseus; outline: as §2
Cricetinae gen. sp. [11] = test: Cultures with severe degree of squamous metaplasia at a conc of 10e-9 M; format: functional, Cricetulus griseus; outline: as §2
Cricetinae gen. sp. [12] = test: Cultures with severe degree of squamous metaplasia at a conc of 10e-11 M; format: functional, Cricetulus griseus; outline: as §2
Cricetinae gen. sp. [13] = test: Cultures with minimal degree of squamous metaplasia at a conc of 10e-8 M; format: functional, Cricetulus griseus; outline: as §2
Cricetinae gen. sp. [14] = test: Cultures with no evidence of squamous metaplasia at a conc of 10e-10 M; format: functional, Cricetulus griseus; outline: as §2
Cricetinae gen. sp. [15] = test: Cultures with minimal degree of squamous metaplasia at a conc of 10e-11 M; format: functional, Cricetulus griseus; outline: as §2
Cricetinae gen. sp. [16] = test: Cultures with marked degree of squamous metaplasia at a conc of 10e-8 M; format: functional, Cricetulus griseus; outline: as §2
Cricetinae gen. sp. [17] = test: Cultures with mild degree of squamous metaplasia at a conc of 10e-10 M; format: functional, Cricetulus griseus; outline: as §2
Cricetinae gen. sp. [18] = test: Cultures with marked degree of squamous metaplasia at a conc of 10e-10 M; format: functional, Cricetulus griseus; outline: as §2
Cricetinae gen. sp. [19] = test: Cultures with minimal degree of squamous metaplasia at a conc of 10e-9 M; format: functional, Cricetulus griseus; outline: as §2
Cricetinae gen. sp. [20] = test: Cultures with no evidence of squamous metaplasia at a conc of 10e-9 M; format: functional, Cricetulus griseus; outline: as §2
Cricetinae gen. sp. [21] = test: Cultures with marked degree of squamous metaplasia at a conc of 10e-9 M; format: functional, Cricetulus griseus; outline: as §2
Cricetinae gen. sp. [22] = test: Cultures with minimal degree of squamous metaplasia at a conc of 10e-10 M; format: functional, Cricetulus griseus; outline: as §2
L1210 [23] = test: Inhibition of proliferation of L1210 cells in culture at a conc 1 ug/mL; format: functional, Mus musculus; design: scale not given: the % may be the effect or the level left
Outline: (§3)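 L1210 suspension of about 10⁵ cells treated with retinoid at 1-40 μg/mL, 37 °C for 48 h; cells counted at 0 and 48 h, three cultures averaged per concentration. % of control = 100 × (treated 48 h − 0 h count)/(control 48 h − 0 h count).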

HEp-2 [24] = test: Viability of human epidermoid carcinoma cells (H.Ep-2) at a conc 1 ug/mL; format: functional
Outline: (§4)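 Human epidermoid carcinoma H.Ep.-2 cells, clone-colony viability assay with retinoid at 1-40 μg/mL; incubated 37 °C for 12 days, stained, colonies counted. % of control = 100 × treated colonies/control colonies.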

L1210 [25] = test: Inhibition of proliferation of L1210 cells in culture at a conc 10 ug/mL; format: functional, Mus musculus; design: scale not given: the % may be the effect or the level left; outline: as §3
HEp-2 [26] = test: Viability of human epidermoid carcinoma cells (H.Ep-2) at a conc 40 ug/mL; format: functional; outline: as §4
HEp-2 [27] = test: Viability of human epidermoid carcinoma cells (H.Ep-2) at a conc 20 ug/mL; format: functional; outline: as §4
HEp-2 [28] = test: Viability of human epidermoid carcinoma cells (H.Ep-2) at a conc 10 ug/mL; format: functional; outline: as §4
L1210 [29] = test: Inhibition of proliferation of L1210 cells in culture at a conc 20 ug/mL; format: functional, Mus musculus; design: scale not given: the % may be the effect or the level left; outline: as §3
L1210 [30] = test: Inhibition of proliferation of L1210 cells in culture at a conc 40 ug/mL; format: functional, Mus musculus; design: scale not given: the % may be the effect or the level left; outline: as §3

Structure (SMILES): CC1=C(/C=C/C(C)=C/C=C/C(C)=C/C(=O)NCCO)C(C)(C)CCC1
EC50 (Cricetinae gen. sp. [1]): 0.1 nM

Structure (SMILES): CC1=C(/C=C/C(C)=C/C=C/C(C)=C\C(=O)NC(Cc2ccccc2)C(=O)O)C(C)(C)CCC1 (stereo unspecified)
Culture (Cricetinae gen. sp. [2]): 14%
Culture (Cricetinae gen. sp. [3]): 20%
Culture (Cricetinae gen. sp. [4]): 14%
Culture (Cricetinae gen. sp. [5]): 7%
EC50 (Cricetinae gen. sp. [6]): 0.6 nM
Culture (Cricetinae gen. sp. [7]): 43%
Culture (Cricetinae gen. sp. [8]): 60%
Culture (Cricetinae gen. sp. [9]): 29%
Culture (Cricetinae gen. sp. [10]): 13%
Culture (Cricetinae gen. sp. [11]): 7%
Culture (Cricetinae gen. sp. [12]): 14%
Culture (Cricetinae gen. sp. [13]): 0%
Culture (Cricetinae gen. sp. [14]): 29%
Culture (Cricetinae gen. sp. [15]): 0%
Culture (Cricetinae gen. sp. [16]): 20%
Culture (Cricetinae gen. sp. [17]): 21%
Culture (Cricetinae gen. sp. [18]): 36%
Culture (Cricetinae gen. sp. [19]): 0%
Culture (Cricetinae gen. sp. [20]): 53%
Culture (Cricetinae gen. sp. [21]): 20%
Culture (Cricetinae gen. sp. [22]): 0%

Structure (SMILES): CC1=C(/C=C/C(C)=C/C=C/C(C)=C/C(=O)NC(Cc2ccc(O)cc2)C(=O)O)C(C)(C)CCC1 (stereo unspecified)
Culture (Cricetinae gen. sp. [3]): 12%
Culture (Cricetinae gen. sp. [4]): 14%
Culture (Cricetinae gen. sp. [5]): 0%
EC50 (Cricetinae gen. sp. [6]): 3 nM
Culture (Cricetinae gen. sp. [8]): 75%
Culture (Cricetinae gen. sp. [10]): 0%
Culture (Cricetinae gen. sp. [11]): 0%
Culture (Cricetinae gen. sp. [13]): 0%
Culture (Cricetinae gen. sp. [14]): 14%
Culture (Cricetinae gen. sp. [16]): 25%
Culture (Cricetinae gen. sp. [17]): 14%
Culture (Cricetinae gen. sp. [18]): 58%
Culture (Cricetinae gen. sp. [19]): 0%
Culture (Cricetinae gen. sp. [20]): 38%
Culture (Cricetinae gen. sp. [21]): 50%
Culture (Cricetinae gen. sp. [22]): 0%

Structure (SMILES): CC1=C(/C=C/C(C)=C/C=C/C(C)=C\C(=O)NCCO)C(C)(C)CCC1
Control (L1210 [23]): 76%
Control (HEp-2 [24]): 61%
Control (L1210 [25]): 57%
Control (HEp-2 [26]): 27%
Control (HEp-2 [27]): 21%
Control (HEp-2 [28]): 38%
Control (L1210 [29]): 56%
Control (L1210 [30]): 0.5%
EC50 (Cricetinae gen. sp. [1]): 0.3 nM

Further lines, with some results ahead:

EC50 (Cricetinae gen. sp. [6]): 0.7 nM
Structure (SMILES): CC1=C(/C=C/C(C)=C/C=C/C(C)=C\C(=O)NC(C)C(=O)O)C(C)(C)CCC1 (stereo unspecified)
Culture (Cricetinae gen. sp. [2]): 0%
Culture (Cricetinae gen. sp. [3]): 13%
Culture (Cricetinae gen. sp. [4]): 7%
Culture (Cricetinae gen. sp. [5]): 0%
Culture (Cricetinae gen. sp. [7]): 71%
Culture (Cricetinae gen. sp. [8]): 100%
Culture (Cricetinae gen. sp. [9]): 14%
Culture (Cricetinae gen. sp. [10]): 0%
Culture (Cricetinae gen. sp. [11]): 0%
Culture (Cricetinae gen. sp. [12]): 15%
Culture (Cricetinae gen. sp. [13]): 0%
Culture (Cricetinae gen. sp. [14]): 36%
Culture (Cricetinae gen. sp. [15]): 0%
Culture (Cricetinae gen. sp. [16]): 0%
Culture (Cricetinae gen. sp. [17]): 21%
Culture (Cricetinae gen. sp. [18]): 36%
Culture (Cricetinae gen. sp. [19]): 0%
Culture (Cricetinae gen. sp. [20]): 47%
Culture (Cricetinae gen. sp. [21]): 40%
Culture (Cricetinae gen. sp. [22]): 0%

EC50 (Cricetinae gen. sp. [6]): 0.5 nM
Structure (SMILES): CC1=C(/C=C/C(C)=C/C=C/C(C)=C\C(=O)NC(CC(C)C)C(=O)O)C(C)(C)CCC1 (stereo unspecified)
Culture (Cricetinae gen. sp. [2]): 0%
Culture (Cricetinae gen. sp. [3]): 29%
Culture (Cricetinae gen. sp. [4]): 0%
Culture (Cricetinae gen. sp. [5]): 0%
Culture (Cricetinae gen. sp. [7]): 50%
Culture (Cricetinae gen. sp. [8]): 72%
Culture (Cricetinae gen. sp. [9]): 33%
Culture (Cricetinae gen. sp. [10]): 14%
Culture (Cricetinae gen. sp. [11]): 0%
Culture (Cricetinae gen. sp. [12]): 17%
Culture (Cricetinae gen. sp. [13]): 0%
Culture (Cricetinae gen. sp. [14]): 29%
Culture (Cricetinae gen. sp. [15]): 0%
Culture (Cricetinae gen. sp. [16]): 14%
Culture (Cricetinae gen. sp. [17]): 14%
Culture (Cricetinae gen. sp. [18]): 57%
Culture (Cricetinae gen. sp. [19]): 0%
Culture (Cricetinae gen. sp. [20]): 57%
Culture (Cricetinae gen. sp. [21]): 14%
Culture (Cricetinae gen. sp. [22]): 0%

EC50 (Cricetinae gen. sp. [1]): 1 nM
Structure (SMILES): CCNC(=O)/C=C(C)/C=C/C=C(C)/C=C/C1=C(C)CCCC1(C)C

EC50 (Cricetinae gen. sp. [6]): > 10 nM
Structure (SMILES): CC1=C(/C=C/C(C)=C/C=C/C(C)=C/C(=O)NC(CCC(=O)O)C(=O)O)C(C)(C)CCC1 (stereo unspecified)
Culture (Cricetinae gen. sp. [3]): 50%
Culture (Cricetinae gen. sp. [4]): 0%
Culture (Cricetinae gen. sp. [5]): 0%
Culture (Cricetinae gen. sp. [8]): 38%
Culture (Cricetinae gen. sp. [10]): 12%
Culture (Cricetinae gen. sp. [11]): 0%
Culture (Cricetinae gen. sp. [13]): 0%
Culture (Cricetinae gen. sp. [14]): 14%
Culture (Cricetinae gen. sp. [16]): 50%
Culture (Cricetinae gen. sp. [17]): 29%
Culture (Cricetinae gen. sp. [18]): 43%
Culture (Cricetinae gen. sp. [19]): 0%
Culture (Cricetinae gen. sp. [20]): 25%
Culture (Cricetinae gen. sp. [21]): 25%
Culture (Cricetinae gen. sp. [22]): 14%

— ChEMBL document CHEMBL1123950, “N-(Retinoyl)amino acids. Synthesis and chemopreventive activity in vitro” (1988)
